CaV13 ICDI inh: Primary screen for inhibitors of IQ motif and Ca2+-dependent inactivation inhibitor domain binding in CACNA1D, Förster resonance energy transfer in living cells, …; HEK cells, CFP/YFP FRET ICDI-IQ, plate reader, 10 min; percent FRET-ratio fall versus neutral wells; inhibition, % at 12.3 µM; 0.098% of 340,000 active;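 active = mean replicate inhibition of at least 30% and at least 1% of replicates passing that level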;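 also: 0% = median of the neutral control wells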
CAL PDZ FP-1: blocks peptide binding to the human CAL PDZ domain; inhibition, % at 24.9 µM; purified CAL PDZ, TMR-peptide fluorescence polarization, 1 h; 0.92% of 300,000 active; AID 602252; Q9HD26;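 active = mean inhibition of at least 30% with at least half of replicates also reaching 30%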;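 also: 0% = DMSO neutral control and 100% = excess unlabeled competitor peptide PRC23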
ARNT TACC3 PPI: disruptors of human ARNT/TACC3 interaction; Q9Y6A5; AlphaScreen His-ARNT PAS-B/GST-TACC3 binding, luminescence; TACC3 fragment carries E629A point mutation; inhibition, % at 9.99 µM; 0.66% of 390,000 active; AID 623870;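 active = mean inhibition of replicates at least 50% and at least half of replicates each reaching 50%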;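 also: 0% = complete ARNT plus TACC3 wells and 100% = ARNT alone without TACC3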
CAL PDZ FP-2: inhibitors of human CAL PDZ peptide binding | 0.02% of 330,000 active | purified CAL PDZ, TMR-peptide fluorescence polarization, 1 h | inhibition, % at 20 µM | Q9HD26;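 active = highest replicate inhibition of at least 40%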;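 also: plate controls were DMSO neutral control wells for no effect and unlabeled competitor peptide control wells for full effect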
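System: tagged CAL PDZ domain. Schedule: 1 h room-temperature incubation prior to read. Signal: fluorescence polarization (mP). Measure: percent inhibition from loss of millipolarization.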
* = called active by the depositor; / = no result given. Compounds with a hit are over-represented: about 1.2% of the library has one in this group of screens.

SMILES | CaV13 ICDI inh | CAL PDZ FP-1 | ARNT TACC3 PPI | CAL PDZ FP-2
Cc1ccccc1-c1ccc([C@H]2[C@@H](CO)N3CCCCN(C(=O)Cc4ccccn4)C[C@H]23)cc1 | / | / | 4.3 | /
Cc1c(N=Nc2c(O)[nH]c(=S)[nH]c2=O)c(=O)n(-c2ccccc2)n1C | -3.0 | -3.5 | 61.1* | -0.7
O=C(N/N=C/c1c(O)n(CCc2ccccc2)c(=O)[nH]c1=O)c1ccncc1 | -5.5 | -4.5 | 74.5* | -1.1
C=CCn1c(O)c(N=Nc2c(C)n(C)n(-c3ccccc3)c2=O)c(=O)[nH]c1=S | -17.1 | -1.6 | 62.8* | -3.1
O=C(N/N=C/c1c(O)n(CCc2ccccc2)c(=O)[nH]c1=O)c1ccccc1O | -16.1 | -2.5 | 43.8 | -4.0
COC(=O)c1nc(-c2ccc3c(n2)C(=O)C(N)=C(OC)C3=O)c(N)c(-c2ccc(OC)c(OC)c2O)c1C | -15.8 | 4.9 | 45.4* | -3.5
O=C(O)[C@H]1[C@H](CO)[C@H]2Cn3c(ccc(-c4ccccc4F)c3=O)[C@@H]1N2C(=O)Nc1ccccc1 | / | / | 4.7 | /
O=C(N/N=C/c1c(O)n(-c2cccc3ccccc23)c(=O)[nH]c1=O)c1ccncc1 | -4.0 | -0.4 | 68.2* | 0.1
CCOc1ccc(-n2c(O)c(N=Nc3c(C)n(C)n(-c4ccccc4)c3=O)c(=O)[nH]c2=O)cc1 | -4.6 | / | 59.8* | -1.4
COc1ccc(C#Cc2ccc([C@@H]3[C@@H](CO)N4CCCCN(C(=O)Cc5ccncc5)C[C@@H]34)cc2)cc1 | / | / | 24.8 | /
O=C(CCN1CCOCC1)NCC(=O)Nc1ccc(Br)cc1C(=O)c1ccccc1 | -4.2 | 35.6* | 0.1 | -2.4
O=C(N/N=C/c1c(O)n(CCc2ccc(F)cc2)c(=O)[nH]c1=O)c1ccncc1 | 3.6 | 0.4 | 65.4* | -1.4
N#Cc1ccc(-c2ccc([C@H]3[C@H](CO)N4CCCCN(C(=O)Cc5ccccc5)C[C@@H]34)cc2)cc1 | / | / | 6.3 | /
COc1cc(/C=C2/C(=O)NC(=O)N(c3ccccc3)C2=O)ccc1O | -17.1 | 0.2 | active | -0.2
Cc1ccnc(NC(=O)CCCc2ccc(N(CCCl)CCCl)cc2)n1 | -6.6 | 51.2* | 4.3 | 14.6
COc1cc(OC)c(OC)cc1/C=C1\C(=O)NC(=O)N(Cc2ccccc2)C1=O | 3.6 | 67.0* | 11.2 | 0.1
CCCN1[C@@H]2c3ccc(-c4ccccc4)c(=O)n3C[C@H]1[C@H](CO)[C@H]2C(=O)OC | / | / | -3.3 | /
Cc1cccc(N2C(=O)NC(=O)/C(=C/c3ccc(N4CCOCC4)cc3)C2=O)c1 | -1.2 | 6.3 | / | -0.4
Cc1ccc(-n2c(O)c(/C=N/NC(=O)c3ccncc3)c(=O)[nH]c2=O)cc1C | -4.9 | -5.6 | 62.5* | -0.2
COc1ccc(Cn2c(O)c(/C=N/NC(=O)c3ccncc3)c(=O)[nH]c2=O)cc1 | -4.4 | 2.0 | 58.0* | 1.3
O=C(N/N=C/c1c(O)n(CCc2ccc(F)cc2)c(=O)[nH]c1=O)c1ccccc1 | -3.9 | / | / | /
C=CCn1c(O)c(/C=N/NC(=O)CCCC)c(=O)[nH]c1=S | -3.8 | 0.8 | 69.1* | -0.3
CCCCCCC(=O)N/N=C/c1c(O)n(CCc2ccccc2)c(=O)[nH]c1=O | -5.1 | / | -27.0 | -0.5
CC(C)CC#Cc1ccc([C@@H]2[C@H](CO)N3CCCCN(C(=O)Cc4ccccn4)C[C@@H]23)cc1 | / | / | 1.6 | /
Cc1cccc(N2C(=O)NC(=O)/C(=C\c3ccc(N4CCOCC4)cc3)C2=O)c1 | -19.5 | 56.0* | -5.3 | -0.8
SMILES | CaV13 ICDI inh | CAL PDZ FP-1 | ARNT TACC3 PPI | CAL PDZ FP-2
O=C(Cc1ccccc1)N1CCCCN2[C@H](C1)[C@H](c1ccc(C#Cc3ccccc3)cc1)[C@@H]2CO | / | / | -15.9 | /
CCC(C)n1c(O)c(C=NC(C)c2ccccc2)c(=O)[nH]c1=S (centres undefined) | -21.6 | / | -2.8 | -0.7
CCCCn1c(O)c(C(C)=NCc2cc(OC)cc(OC)c2)c(=O)[nH]c1=O | -8.6 | -4.0 | 26.3* | -3.0
CC(=NNC(=S)N1CC2CCC(CC2)C1)c1nccs1 | -6.3 | -4.3 | 71.6* | -1.0
CC(C)OP(=O)(O)NC(=O)c1ccccc1 | 167.5* | -2.7 | -4.1 | -2.6
O=C(N/N=C/c1c(O)n(Cc2ccccc2)c(=O)[nH]c1=O)c1ccccc1O | -1.6 | -0.3 | 62.6* | -2.2
CCn1c(O)c(/C=N/NC(=O)c2ccccc2)c(=O)[nH]c1=S | -14.9 | 74.2* | 63.1* | -0.3
COc1ccc(-c2ccc([C@H]3[C@@H](CO)N4CCCCN(C(=O)Cc5ccncc5)C[C@H]34)cc2)cc1 | / | / | 2.9 | /
Cc1c(N=Cc2c(O)n(CCc3ccccc3)c(=O)[nH]c2=O)c(=O)n(-c2ccccc2)n1C | -6.2 | -0.4 | 0.1 | -0.5
COc1ccc(Cn2c(O)c(/C=N/NC(=O)c3ccccc3)c(=O)[nH]c2=O)cc1 | 0.8 | -5.5 | 39.9 | -2.2
CCN1[C@@H]2Cn3c(ccc(-c4cccc(OC)c4)c3=O)[C@H]1[C@@H](C(=O)OC)[C@@H]2CO | / | / | -2.8 | /
O=C(O)[C@H]1[C@H](CO)[C@H]2Cn3c(ccc(-c4cncnc4)c3=O)[C@@H]1N2C(=O)NC1CCCC1 | / | / | -8.4 | /
COC(=O)C1=C(c2ccc(OC)c(OC)c2)C[C@@H]2CC[C@H]1N2C(=O)N1CCOCC1 | -6.5 | -0.9 | -2.6 | -0.3
COC(=O)C1=C(c2ccc(OC)c(OC)c2)C[C@@H]2CC[C@H]1N2C(=O)N1CCC(C)CC1 | -2.9 | 40.9* | 1.2 | -3.7
O=C(CN1CCCCC1)NCC(=O)Nc1ccc(Br)cc1C(=O)c1ccccc1 | -7.8 | -7.4 | -1.9 | -0.6
Cn1c(O)c(C(c2ccncc2)c2c(O)n(C)c(=S)n(C)c2=O)c(=O)n(C)c1=S | / | -2.4 | 46.8* | -0.7
CC=Cc1ccc2n(c1=O)C[C@H]1[C@H](CO)[C@@H](C(=O)OC)[C@@H]2N1C(=O)CC (mixture of isomers) | / | / | 4.8 | /
CCCCCCC(=O)N/N=C/c1c(O)n(C(C)CC)c(=S)[nH]c1=O (centres undefined) | -4.6 | 9.3 | 49.9* | -0.6
CCCCCCC(=O)N/N=C/c1c(O)n(C2CC2)c(=S)[nH]c1=O | -4.7 | -8.4 | 30.1* | -0.6
C=CCn1c(O)c(C=NCCCOc2ccc(CC)cc2)c(=O)[nH]c1=S | -5.0 | -2.4 | -26.5 | -1.6
COc1cc(OC)c(OC)cc1/C=C1/C(=O)NC(=O)N(Cc2ccccc2)C1=O | -2.2 | / | 2.9 | 0.5
COC(=O)[C@H]1[C@H](CO)[C@H]2Cn3c(ccc(/C=C/c4ccccc4)c3=O)[C@@H]1N2CC1CCCC1 | / | / | -144.1 | /
CSc1nc2ccccc2c(=O)n1-c1cccnc1 | -2.4 | 79.0* | -4.0 | 0.1
CC(CO)(CO)N=Cc1c(O)n(-c2cccc3ccccc23)c(=O)[nH]c1=O | / | / | -1.8 | 0.6
CCOP(=O)(OCC)C(NC(=O)c1ccccc1)C(Cl)(Cl)Cl (centres undefined) | -4.8 | -3.8 | -7.6 | -0.8
COC(=O)[C@@H]1[C@@H](CO)[C@@H]2Cn3c(ccc(-c4ccccc4F)c3=O)[C@H]1N2C(=O)C1CC1 | / | / | -1.8 | /
O=C(O)[C@@H]1[C@@H](CO)[C@@H]2Cn3c(ccc(-c4ccncc4)c3=O)[C@H]1N2S(=O)(=O)c1ccccc1F | / | / | 1.5 | /

Compound activity (PubChem)
